Experimental data reported in ChEMBL document CHEMBL4513216, “Probing the Open Global Health Chemical Diversity Library for Multistage-Active Starting Points for Next-Generation Antimalarials” (ACS Infect Dis, 2020).

Assay: Toxicity liver stage against HepG2, at 10uM
Format: cell-based
Design: test concentration 10 uM, cell line HepG2-A16-CD81EGFP
Conditions: human, HepG2-A16-CD81EGFP cells; read-out: INHIBITION
Outline: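 Uninfected HepG2-A16-CD81EGFP cells, 3 × 10^3 per well, 1536-well, plated on prespotted compound at 10 μM final, parasite-free screening media added to match infected plates; puromycin 10 μM positive, DMSO 0.5% negative; run in parallel with 48 h PbLuc assay at 37 °C, 5% CO2; viability by CellTiter-Glo luminescence, normalized to controls.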

O=S(=O)(NCc1cn2ccccc2n1)N1CCOCC1
cytotoxicity at 10 µM: 2.69%

COc1ccc(CNC[C@H]2COCc3nc4cc(F)ccc4n32)cc1
cytotoxicity at 10 µM: 1.52%

CCc1c(C)sc2c1c(N)nc(=O)n2CCN1CCOCC1
cytotoxicity at 10 µM: 1.17%

COCCn1ccc(=O)c(OCC(=O)Nc2ccc(OC)c(Cl)c2)c1C
cytotoxicity at 10 µM: 5.36%

CC1=Nc2c(c(=O)[nH]n2C(C)C)C(c2ccc3c(c2)n(C)c(=O)n3C)S1 (stereo not given)
cytotoxicity at 10 µM: 3.75%

O=c1n(Cc2cccc(C(F)(F)F)c2)nc2ncccn12
cytotoxicity at 10 µM: -8.64%

C1CN(c2nc3c(c(NC4CC4)n2)CN(CC2CCOC2)CC3)CCO1 (stereo not given)
cytotoxicity at 10 µM: -2.22%

CC(=O)N1CCC2(CC1)C(=O)N(c1cccnc1)c1ccc(F)cc12
cytotoxicity at 10 µM: 10.6%

O=C1[C@@H]2CCN(CC3CCOCC3)C[C@@H]2OCCN1c1ccccc1
cytotoxicity at 10 µM: -5.21%

CC(C)C(=O)N1CC[C@@H]2CN(Cc3ccncc3)S(=O)(=O)[C@@H]2CC1
cytotoxicity at 10 µM: 5.38%

COCCO[C@H]1CCN(c2cc(OC)ncn2)[C@H]1Cc1ccncc1
cytotoxicity at 10 µM: -146%

CCOC(=O)C1CN(S(=O)(=O)CC)Cc2ncn(CC)c21 (stereo not given)
cytotoxicity at 10 µM: 6.83%

CN1CCN(C(=O)c2n[nH]c3c2CCN(Cc2nccs2)C3)CC1
cytotoxicity at 10 µM: -143%

Cc1nccc([C@@H]2C[C@@H]3CCN(S(=O)(=O)C4CC4)C[C@H]3O2)n1
cytotoxicity at 10 µM: -5.9%

Cc1ccnc(OC[C@]23COC[C@H]2CN(C(=O)Cc2ccsc2)C3)n1
cytotoxicity at 10 µM: -0.376%

COC(=O)CCC(=O)N1CCC2(CN(Cc3cccc(F)c3)C2)C1
cytotoxicity at 10 µM: 4.6%

O=C1NCC[C@]12CN(Cc1ccoc1)C[C@H]2c1ccccc1
cytotoxicity at 10 µM: 4.55%

Cc1c(Br)c(C(=O)NC(C)c2ccccc2)nn1C (stereo not given)
cytotoxicity at 10 µM: -4.34%

CCn1nc(C)c2nc(C(C)C)nc(N3CCOCC3)c21
cytotoxicity at 10 µM: 2.88%

N#Cc1ccc(C2CC(=O)Nc3c(C(=O)O)nsc32)cc1 (stereo not given)
cytotoxicity at 10 µM: 3.02%

O=C1Nc2ccccc2CC12CCCN2Cc1ccc(F)cc1 (stereo not given)
cytotoxicity at 10 µM: 10.5%

CC(C)(C)c1nc(CN(CCO)Cc2cc(Br)ccc2F)no1
cytotoxicity at 10 µM: 8.52%

CS(=O)(=O)Cc1ccc(OCc2ccc(F)cc2)cc1
cytotoxicity at 10 µM: 22.9%

CCCn1cc(C(=O)NCCS(N)(=O)=O)c2ccccc21
cytotoxicity at 10 µM: 5.15%

Cc1cc(C)cc(C(=O)NCCS(=O)(=O)N2CCSCC2)c1
cytotoxicity at 10 µM: -12.5%

Cc1nn(C)c(C)c1C(C)NCc1ccc(OC(C)C)cc1 (stereo not given)
cytotoxicity at 10 µM: 15.3%

CC(CNC(=O)c1cc(N2CCNC2=O)ccc1F)c1ccccc1 (stereo not given)
cytotoxicity at 10 µM: -2.1%

NC(=O)c1cnc(NC2CCN(C(=O)C3CC3)CC2)c(Cl)c1
cytotoxicity at 10 µM: -14.2%

COC(=O)c1ccc(Cn2nc(C)cc2C)c(F)c1
cytotoxicity at 10 µM: 4.11%

Cc1nsc(N2CCCN(C(=O)NCc3cccnc3)CC2)n1
cytotoxicity at 10 µM: -0.555%

OCCOc1ccc(NCc2cccc3cccnc23)cn1
cytotoxicity at 10 µM: -3.24%

N#Cc1ccc(SCCOCCO)c(F)c1
cytotoxicity at 10 µM: 0.513%

CC(C)N(Cc1ccccc1)Cc1nnsc1Cl
cytotoxicity at 10 µM: -9.44%

CC(C)C(=O)NC1CCN(c2cccc(OC(F)(F)F)c2)C1=O (stereo not given)
cytotoxicity at 10 µM: -4.13%

CCN1CCN(c2ccc(F)cc2C(C)NCc2nc(C)no2)CC1 (stereo not given)
cytotoxicity at 10 µM: -17.9%

CC(NC(=O)N(C)Cc1ccc2c(c1)OCO2)c1nncn1C (stereo not given)
cytotoxicity at 10 µM: -1.31%

CCn1cc(C(=O)Nc2ccc(C)cc2C(=O)OC)cn1
cytotoxicity at 10 µM: 5.47%

CN(C(=O)c1ccc(C#N)cc1)C1CCN(c2ccccn2)CC1
cytotoxicity at 10 µM: -7.56%

CC(C)c1nnc(NC(=O)c2cccc(OCC(F)(F)F)n2)[nH]1
cytotoxicity at 10 µM: -1.26%

CN(Cc1nnnn1C1CC1)c1cccc2ccccc12
cytotoxicity at 10 µM: 8.38%

CC1(C)Oc2ccc(NC(=O)c3ccc(=O)[nH]n3)cc2O1
cytotoxicity at 10 µM: 10.1%

CC(O)CN1CCC(CN(C)C(=O)NC2CC2)CC1 (stereo not given)
cytotoxicity at 10 µM: 5.55%

Cc1ncc(CNc2cnccc2CO)s1
cytotoxicity at 10 µM: -24.7%

CS(=O)(=O)c1nccn1CCOc1ccc(F)cc1Cl
cytotoxicity at 10 µM: 13.1%

C[S+]([O-])CCCNCc1cc(F)ccc1Br (stereo not given)
cytotoxicity at 10 µM: 0.732%

Cc1cc(C(=O)NCC(=O)NC(c2ncccc2C)C(C)C)c(C)o1 (stereo not given)
cytotoxicity at 10 µM: -9.6%

Cn1cnc(S(=O)(=O)N2CCSC3(CCCCC3)C2)c1
cytotoxicity at 10 µM: -5.95%

Cc1nc(C(=O)Nc2cc(N3CCNC3=O)ccc2Cl)cs1
cytotoxicity at 10 µM: -1.33%

O=C(c1cccnc1-n1cncn1)N1CCc2ccccc2C1
cytotoxicity at 10 µM: -13.9%

Cc1nsc(N2CCCN(c3nc(C4CC4)ns3)CC2)n1
cytotoxicity at 10 µM: -11.5%

CCCn1ncc(C(=O)N2CCN(C3CCCC3)CC2)c1C
cytotoxicity at 10 µM: -151%

CC(=O)N1CCCC(C(=O)NCCc2nc(Cc3ccccc3)no2)C1 (stereo not given)
cytotoxicity at 10 µM: 3.81%

CCn1c(N)nc2cc(C(=O)N3CCN(c4nccs4)CC3)cnc21
cytotoxicity at 10 µM: -17.2%

CN(Cc1noc2c1CCCC2)C(=O)Nc1cccc(S(N)(=O)=O)c1
cytotoxicity at 10 µM: -4.32%

Cc1ccoc1C(=O)N1CCC(n2cc(CO)nn2)CC1
cytotoxicity at 10 µM: -1.52%
